Laboratory results as given in ChEMBL document CHEMBL4422701, “Jatrophane Diterpenoids from Euphorbia glomerulans” (J Nat Prod, 2019).
pIC50: −log10 of the molar value.

Columns and labels:
MCF7 = experiment: Cytotoxicity in human MCF7 cells assessed as reduction in cell viability incubated for 48 hrs by MTT assay; type: cell-based; settings: MCF7, 48 h
In short: (§1)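 Cells grown in RPMI-1640 with 10% heat-inactivated FBS at 37 °C, 5% CO2. Compounds were dissolved in DMSO and given as serial dilutions to cells seeded at 5 × 10^3 per well in log phase, for 48 h. MTT (5 mg/mL) was then added for 4 h, formazan dissolved in DMSO, and absorbance read at 570 nm.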

NCI/ADR-RES = experiment: Cytotoxicity in doxorubicin-resistant human MCF7/ADR cells assessed as reduction in cell viability incubated for 48 hrs by MTT assay; type: cell-based; in short: as §1

Row | SMILES | pIC50 (MCF7) | pIC50 (NCI/ADR-RES)
1 | C=C1[C@H](O)[C@H]2[C@@H](OC(=O)c3ccccc3)[C@](C)(OC(C)=O)C[C@]2(O)[C@H](OC(C)=O)[C@@H](C)/C=C/C(C)(C)C(=O)[C@H](OC(C)=O)[C@H]1OC(C)=O | < 4.00 | < 4.00
2 | C=C1[C@H](OC(C)=O)[C@H]2[C@@H](OC(=O)c3ccccc3)[C@@H](C)C[C@]2(OC(C)=O)C(=O)[C@@H](C)/C=C/C(C)(C)C(=O)[C@H](OC(C)=O)[C@H]1OC(C)=O | < 4.00 | < 4.00
3 | C=C1[C@H](OC(C)=O)CC(=O)C(C)(C)/C=C/[C@H](C)C(=O)[C@@]2(OC(C)=O)C[C@H](C)[C@H](OC(=O)c3ccccc3)[C@@H]2[C@H]1OC(C)=O | 4.29 | 4.41
4 | C=C1[C@H](OC(=O)c2ccccc2)[C@H]2[C@@H](OC(C)=O)[C@@H](C)C[C@]2(OC(C)=O)C(=O)[C@@H](C)/C=C/C(C)(C)C(=O)[C@H](O)[C@H]1OC(C)=O | < 4.00 | < 4.00
5 | C=C1[C@H](OC(C)=O)[C@H]2[C@@H](OC(=O)c3ccccc3)[C@](C)(O)C[C@]2(O)C(=O)[C@@H](C)/C=C/C(C)(C)C(=O)[C@H](OC(C)=O)[C@H]1OC(=O)c1ccccc1 | < 4.00 | < 4.00
6 | COc1cccc2c1C(=O)c1c(O)c3c(c(O)c1C2=O)C[C@@](O)(C(=O)CO)C[C@@H]3O[C@H]1C[C@H](N)[C@H](O)[C@H](C)O1 [DOXORUBICIN] | – | 4.19
7 | C=C1[C@H](OC(C)=O)[C@H]2[C@@H](OC(=O)c3ccccc3)[C@](C)(O)C[C@]2(O)C(=O)[C@@H](C)/C=C/C(C)(C)C(=O)[C@H](OC(=O)C(C)C)[C@H]1OC(C)=O | < 4.00 | < 4.00
8 | C=C1[C@H](OC(C)=O)[C@H]2[C@@H](OC(=O)c3ccccc3)[C@@H](C)C[C@]2(OC(C)=O)C(=O)[C@@H](C)/C=C/C(C)(C)C(=O)[C@H](O)[C@H]1OC(=O)c1ccccc1 | < 4.00 | < 4.00
9 | C=C1[C@H](OC(=O)c2ccccc2)[C@@H](OC(C)=O)[C@@H](OC(C)=O)C(C)(C)/C=C/[C@H](C)C(=O)[C@@]2(OC(C)=O)C[C@H](C)[C@H](OC(=O)c3ccccc3)[C@@H]2[C@H]1OC(C)=O | < 4.00 | < 4.00
10 | C=C1[C@H](OC(C)=O)CC(=O)C(C)(C)/C=C/[C@H](C)C(=O)[C@@]2(OC(C)=O)C[C@H](C)[C@H](OC(C)=O)[C@@H]2[C@H]1OC(=O)c1ccccc1 | < 4.00 | < 4.00
11 | C=C1[C@H](OC(C)=O)[C@H]2[C@@H](OC(=O)c3ccccc3)[C@@H](C)C[C@]2(OC(C)=O)C(=O)[C@@H](C)/C=C/C(C)(C)C(=O)[C@H](OC(C)=O)[C@H]1OC(=O)c1ccccc1 | < 4.00 | < 4.00
12 | C=C1[C@H](OC(C)=O)[C@H]2[C@@H](OC(=O)c3ccccc3)[C@@H](C)C[C@]2(OC(C)=O)C(=O)[C@@H](C)/C=C/C(C)(C)C(=O)[C@H](O)[C@H]1OC(C)=O | < 4.00 | < 4.00
13 | C=C1[C@H](O)[C@H]2[C@@H](OC(=O)c3ccccc3)[C@](C)(O)C[C@]2(O)[C@H](OC(C)=O)[C@@H](C)/C=C/C(C)(C)C(=O)[C@H](OC(C)=O)[C@H]1OC(=O)c1ccccc1 | < 4.00 | < 4.00
14 | C=C1[C@H](OC(=O)c2ccccc2)[C@H]2[C@@H](OC(C)=O)[C@@H](C)C[C@]2(OC(C)=O)C(=O)[C@@H](C)/C=C/C(C)(C)C(=O)[C@H](OC(=O)c2ccccc2)[C@H]1OC(C)=O | < 4.00 | < 4.00
15 | C=C1[C@H](OC(C)=O)[C@H]2[C@@H](OC(=O)c3ccccc3)[C@](C)(OC(C)=O)C[C@]2(O)C(=O)[C@@H](C)/C=C/C(C)(C)C(=O)[C@H](OC(C)=O)[C@H]1OC(=O)C(C)C | < 4.00 | < 4.00
16 | C=C1[C@H](OC(C)=O)[C@H]2[C@@H](OC(=O)c3ccccc3)[C@](C)(OC(C)=O)C[C@]2(O)C(=O)[C@@H](C)/C=C/C(C)(C)C(=O)[C@H](OC(=O)C(C)C)[C@H]1OC(C)=O | 4.30 | < 4.00
17 | C=C1[C@H](OC(C)=O)[C@H]2[C@@H](OC(=O)c3ccccc3)[C@@H](C)C[C@]2(O)C(=O)[C@@H](C)/C=C/C(C)(C)C(=O)[C@H](O)[C@H]1OC(C)=O | < 4.00 | < 4.00
18 | C=C1[C@H](OC(C)=O)[C@H]2[C@@H](OC(=O)CC(C)=O)[C@@H](C)C[C@]2(O)C(=O)[C@@H](C)/C=C/C(C)(C)C(=O)[C@H](OC(C)=O)[C@H]1OC(=O)c1ccccc1 | < 4.00 | < 4.00
